The values that follow come from the EternaBench riboswitch data.

In the data set the test system is MS2 coat protein. Put plainly: apparent Kd, MS2 coat protein; higher = weaker binding; RNA-MaP array; FMN 200 µM where present. The method, boiled down: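 Green signal from SNAP-549-labelled MS2 coat protein was normalised to red-channel RNA signal and to the median Fmax of control clusters. The protein was titrated from 0.7 or 1.5 nM, doubling to 3 µM, without and then with constant ligand, over designs transcribed by stalled E. coli RNA polymerase on Illumina sequencing-chip clusters, in 100 mM Tris-HCl pH 7.5, 80 mM KCl, 4 mM MgCl2, BSA, DTT, yeast tRNA and Tween-20. The apparent Kd is the median of filtered per-cluster binding-curve fits.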

[1] abbreviates: designed as: OFF switch for flavin mononucleotide, no ligand.
[2] abbreviates: ligand present: flavin mononucleotide, designed as: OFF switch for flavin mononucleotide.
[3] abbreviates: designed as: ON switch for flavin mononucleotide, no ligand.
Where [4] appears, read: ligand present: flavin mononucleotide, designed as: ON switch for flavin mononucleotide.

“AUUAAGUGAGGAUAUACAAGAUCGCUUACCGCCAAAGGCGGACAUGAGGAUCACCCAUGUAGAAGGCACAAAUU”: the apparent Kd (commonly the concentration giving half-maximal binding under the conditions of the assay) by setting is: under setting [1], 45.7 nM; under setting [2], 270 nM.

For “GAGCGAAAGCUCAAUGUCGAUAGCAGAAGGACAUGCAAUAACAUGAAAACAUGAGGAUCACCCAUGUAGGAUAUGCUAUCGACU”, the “apparent Kd” value runs as follows: under setting [1], 6.65 nM; under setting [2], 44.5 nM.

With “ACAGCAGUAGGAUAUACAUCACCAUCCGACCGUUGAUUUCAACAUGAGGAUCACCCAUGUAGAAGGGCUAGUUG”, the “apparent Kd” value by setting is: under setting [1], 93.2 nM; under setting [2], 65.7 nM.

As to “AGCAAGAGAGGAUAUACAUAGGAAAAAAAAGUCUGAUCCCUACAUGAGGAUCACCCAUGUAGAAGGCUCUGGCA”, the “apparent Kd” value runs as follows: under setting [1], 69.5 nM; under setting [2], 24.7 nM.

Regarding “UGUCUGAUCUAAUAACAUGAGGAUCACCCAUGUGUUCACAACUAGGAUAUCGAUUGUUAAGACGUCGAGAAGGAGUAUACAUUA”, the “apparent Kd” value under setting [1] was 39 nM and the “apparent Kd” value under setting [2] is 53.5 nM.

In the case of “UGUCGGAGCAGAGGAUAUUACAUGAGGAUCACCCAUGUGGAAGAACCAAGCUGGAAACAGCAAUGUAAGAAGGCUGCUCCGACA”, the “apparent Kd” value under setting [1] worked out at 1010 nM and the “apparent Kd” value under setting [2] came out at 467 nM.

Regarding “UAUAAACAUGAGGAUCACCCAUGUGAGGAUAUCUAAACCAGAGCGGAUCUCUGGCCCAAGAGAAGGUGCAUGGU”, the “apparent Kd” value under setting [1] came out at 34.6 nM and the “apparent Kd” value under setting [2] was found to be 146 nM.

“CUCAUCCUUACAGGCUGAGACAUGAGGAUCACCCAUGUAGGGAGAAGGGAGUUGGGCAUCUUGACUCAGGAUAUCCCGAAAGAC”: the “apparent Kd” value reads like this: under setting [3], 733 nM; under setting [4], 83.7 nM.

“UUAUGAGCGAUAGGAUAUACUGAGAUUGAAUGGGUAGAAGGAUCAAUUGUGUGGAAGACAUGAGGAUCACCCAUGUUACGGGCC”: the “apparent Kd” value reads like this: under setting [3], 104 nM; under setting [4], 337 nM.

Take “GUGUACAGAGGAUAUACAUGAGCAUGGAAACAUGCAUCUUCACAUGAGGAUCACCCAUGUAGAAGGCUGUACAC”: the “apparent Kd” value runs as follows: under setting [1], 227 nM; under setting [2], 75 nM.

On to “UUUUAACAUGAGGAUCACCCAUGUGAGGAUAUCGAAAUUUAUAUUAAUAUUUAUUUAUCGAGAAGGCACAUUUU”, for which the “apparent Kd” value by setting is: under setting [1], 115 nM; under setting [2], 135 nM.

Consider “GCCAUUGCAUGAGGAUAUGCUCCCGUUUCGGGAGCAGAAGGCAUGUCAUAAGACAUGAGGAUCACCCAUGUAUUUAAGAUGGCA”, for which the “apparent Kd” value was 273 nM under setting [3] and 11.5 nM under setting [4].

Consider “AAAGUGUGAAGCAGGGUGCUACAUGAGGAUCACCCAUGUCGGAGAAGGGCGCCGUUUCGCAGGGUGUAGGAUAUCUGGCGUGCA”, for which the “apparent Kd” value is 132 nM under setting [1] and 109 nM under setting [2].

Turning to “CAAUUUAUAACAGGAUAUACAAUACAAUGAUUAGUAGAAGGGUUUAAUACAUGAGGAUCACCCAUGUCAUGUGUCAUAAUAACC”, the “apparent Kd” value worked out at 34.3 nM under setting [1] and 24.9 nM under setting [2].

Consider “GCACUGGAUGUAGGAUAUCAGGACGAUAAGUCCUGAGAAGGACAUGAGGAUCACCCAUGUGACUCAUAACCAGUGCAUAAUAUA”, for which the “apparent Kd” value came out at 27 nM under setting [1] and 142 nM under setting [2].

With “UGUGUUUUUGUGAGGAUAUACUGUUUGUUUUGUUUGUAGAAGGUACAUGAGGAUCACCCAUGUUGUGUUUGGUU”, the “apparent Kd” value was 37.5 nM under setting [1] and 29.2 nM under setting [2].

With “GGAUGCCGCUCAGGAUAUGUGGGUUGUCUAGUAUUUAGAUUCCACAUGAGGAUCACCCAUGUAACACAGAAGGGAGAUGGUGAU”, the “apparent Kd” value runs as follows: under setting [3], 214 nM; under setting [4], 22.7 nM.

As to “GCGAUGAUCGAGAAGGCCACUACAUGAGGAUCACCCAUGUCGUGGUGUAUUGGAGGAUAUCGAUCGGCGUCUUAUGAGGACAUG”, the “apparent Kd” value runs as follows: under setting [1], 5.02 nM; under setting [2], 8.26 nM.

“CGUAUGAUGUCAGGAUAUGACGCUGAGAGCACGUCAGAAGGGACAUGAGGAUCACCCAUGUUGGGCUAAUGAAGCUAUGGCACU”: the “apparent Kd” value reads like this: under setting [1], 14.6 nM; under setting [2], 43.5 nM.

With “GUCAGCUCGUGAGGAUAUACAUGUGCUGGAAACAGCACUAUUAAGAUCACAUGAGGAUCACCCAUGUAGAAGGCACGAGCUGAU”, the “apparent Kd” value by setting is: under setting [1], 47.3 nM; under setting [2], 630 nM.

For “AUGUUACAUGAGGAUCACCCAUGUGAGGAUAUGUGUACCGGUAAAAAAGUGUUUGGCCACAGAAGGCAUUUGGG”, the “apparent Kd” value reads like this: under setting [1], 44.5 nM; under setting [2], 84.5 nM.

As to “UUAGGACAUGAGGAUCACCCAUGUGAGGAUAUGCUGCAGGGAGGUCCCAGCAAUAUUCGUAGAAGGCAUAAGGG”, the “apparent Kd” value was found to be 221 nM under setting [1] and 177 nM under setting [2].

Consider “GCAGCCGAUGCAGGAUAUCAGCACGUGUAGUGCUGAGAAGGGCACAUGAGGAUCACCCAUGUGAUCAAUUAAUAUCGAUGCUGC”, for which the “apparent Kd” value came out at 6.56 nM under setting [1] and 14.3 nM under setting [2].

On to “UGUCGGAGCAGAGGAUAUUACAUGAGGAUCACCCAUGUAUGCACCAAUAGCUGGAAACAGCAAUGUAAGAAGGCUGCUCCGACA”, for which the “apparent Kd” value reads like this: under setting [1], 5.38 nM; under setting [2], 15.2 nM.

As to “CGAUAUGAUGCAGGAUAUCUAUCUUGAAUGAGGAGAGAAGGGCAAAGGGAGACAUAAGCCUUAUUACAUGAGGAUCACCCAUGU”, the “apparent Kd” value is, setting by setting: under setting [1], 13.3 nM; under setting [2], 11.3 nM.

Consider “UUGAGGUGCAAGAAGGGUCACAUGAGGAUCACCCAUGUCAUGUGAAGUCUCGAGAUUUUAUAUGGAUAGGAUAUUGCACCGAAC”, for which the “apparent Kd” value reads like this: under setting [3], 197 nM; under setting [4], 98.2 nM.

Turning to “UUGGACGUCGUAGGAUAUGUAGGAUAUUCCUACAUGAGGAUCACCCAUGUUGACAUGGAAGAAGGACAGAAGAACGAUGUCCAU”, the “apparent Kd” value under setting [3] is 161 nM and the “apparent Kd” value under setting [4] worked out at 4.92 nM.

As for “GCAGGUCGGAAGGAUAUGAAUCUGCUCGCAGUUUCAGAAGGUCUGACAUGAGGAUCACCCAUGUUGGGCGCAUC”, the “apparent Kd” value was determined as 56.5 nM under setting [1] and 236 nM under setting [2].

For “AUAUGAUAGAUAGGAUAUACAGUGGUUUUAUAAGUAGAAGGAUCAAAUGGGAAUUAUACAUGAGGAUCACCCAUGUUUUUGGAU”, the “apparent Kd” value under setting [3] worked out at 58.6 nM and the “apparent Kd” value under setting [4] is 40.4 nM.

Turning to “UAUUAGUGAGGAUAUGGUAAAGAUAAGAUGAUGAAAGAACUCCAGAAGGCACAUGAGGAUCACCCAUGUAGUAG”, the “apparent Kd” value reads like this: under setting [1], 21.8 nM; under setting [2], 24.6 nM.

Regarding “CGCUGUCAUGCAGGAUAUGCAUUGGAUUACAAUGCAGAAGGGCGAUUACAUGAGGAUCACCCAUGUGUAGACGGUGAAGAAGAG”, the “apparent Kd” value under setting [3] was 137 nM and the “apparent Kd” value under setting [4] was found to be 13.1 nM.

Take “UCUUGUGUUGAGGAUAUGCGCCGGCUCGCUGGCGCAGAAGGCGGCACAUGAGGAUCACCCAUGUCAGUUCGCGA”: the “apparent Kd” value was found to be 502 nM under setting [1] and 60.8 nM under setting [2].

For the sequence “CCACAGAUAGGAUAUACUGGGUGGGAUAAAUAUUUCCUGUGACAUGAGGAUCACCCAUGUAGAAGGAUCACAAG”, the “apparent Kd” value worked out at 38.2 nM under setting [1] and 42.4 nM under setting [2].

Regarding “AAAAAACAUGAGGAUCACCCAUGUGAGGAUAUCCAAAAGUCAAAGAAAAAGACGAAAAGGAGAAGGCACAAAAA”, the “apparent Kd” value under setting [1] came to 72.8 nM and the “apparent Kd” value under setting [2] stood at 84.8 nM.

As for “UGAACUUCAGAGAAGGUCGAAUCGCAACGGUUCGAAGGAUAUCUGGAAACAUGAGGAUCACCCAUGUAACCGGGUGGAUGUCCU”, the “apparent Kd” value is, setting by setting: under setting [1], 56.8 nM; under setting [2], 246 nM.

As for “AAGUCUGGACGAGGAUAUCAGUUGUAUCUAGAUUCAACAUGAGGAUCACCCAUGUUGCAAUAGGGUGAGAAGGCGUUUGGGCAA”, the “apparent Kd” value runs as follows: under setting [3], 79.9 nM; under setting [4], 21.2 nM.

As for “GGAUCCAACACAGGAUAUGCUGGACUUUGUCCAGCAGAAGGGUGAAGAACAUGAGGAUCACCCAUGUGGAUCCAUACAUUUAAU”, the “apparent Kd” value reads like this: under setting [3], 254 nM; under setting [4], 15.7 nM.

As to “AAAACAUACCGAGGAUAUUCAUAUAAUAAAUAAACAUGAGGAUCACCCAUGUGGCGAAAGCCUAGGGAGAAGGCGGAAUGCUAA”, the “apparent Kd” value was 149 nM under setting [3] and 31.8 nM under setting [4].

On to “GAAUUCGCAUGAGGAUAUGCACUCAUUUCAUGUGCAGAAGGUAUAUCAUUAGACAUGAGGAUCACCCAUGUAUUGGUCAUUAAC”, for which the “apparent Kd” value worked out at 15.2 nM under setting [3] and 14 nM under setting [4].

Turning to “UUUUUGCUAUAUACAUGAGGAUCACCCAUGUCCACUGACAGACAGGAUAUCCUUAGAAACUAGCAGGAGAAGGGUCAGUCAUAC”, the “apparent Kd” value worked out at 487 nM under setting [3] and 69 nM under setting [4].

As to “AGCUGGUGACAGCAUCCAUCAUGACAUGAGGAUCACCCAUGUAGAAGGCUGUACGGUUACCGUACAGAGGAUAUACAAUGAUGG”, the “apparent Kd” value turned out to be 7.73 nM under setting [1] and 8.21 nM under setting [2].

With “CUUUUGUGAGGAUAUUAGUAGUAAAUAAAUAAUAUUACUACUGAGAAGGCACAUGAGGAUCACCCAUGUUCCUC”, the “apparent Kd” value is, setting by setting: under setting [1], 37 nM; under setting [2], 302 nM.

As to “AUCAUGUAAGGAUAUCUUAUAUGGAUCUUCGGAUCAAGUUAAGAGAAGGUACAUGAGGAUCACCCAUGUAUAAC”, the “apparent Kd” value reads like this: under setting [1], 23.2 nM; under setting [2], 35.8 nM.

With “AAACAUGUCCGAGGAUAUCUGGAAACUUUUUCAAGAGAAGGCGGACAUGAGGAUCACCCAUGUCUCUCCUCAUCAAAUCCAAGU”, the “apparent Kd” value under setting [1] was found to be 7.94 nM and the “apparent Kd” value under setting [2] worked out at 50.3 nM.

Turning to “UUAAUUAAUUAAUUGCAGUUUACAUGAGGAUCACCCAUGUAUAAGGAUAUCGUCAGGAAUACUGACGAGAAGGUAUACAUCUGC”, the “apparent Kd” value is 19 nM under setting [1] and 31.8 nM under setting [2].

Turning to “AUAAGCUCGUCAGGAUAUACGUCACUGCUUCGGCAGUGAGGUAAGAUCACAUGAGGAUCACCCAUGUAGAAGGGACGAGCUUAU”, the “apparent Kd” value under setting [1] is 5.65 nM and the “apparent Kd” value under setting [2] is 14.4 nM.

As to “GCUCGAUGUGCUGAAAACAUGAGGAUCACCCAUGUAAAUGGUCAGGAUAUUUACGUGCUUUAUGUAGAGAAGGGACCAUCGAGC”, the “apparent Kd” value under setting [3] came out at 200 nM and the “apparent Kd” value under setting [4] was found to be 30.9 nM.

Consider “UGUCGGAGCAGAGGAUAUUACAUGAGGAUCACCCAUGUAUGAACCAAUAGCUGGCAACAGCAAUGUAAGAAGGCUGCUCCGACA”, for which the “apparent Kd” value is, setting by setting: under setting [1], 12.8 nM; under setting [2], 168 nM.
